Data as given in ChEMBL document CHEMBL4007511, “Synthesis and Biological Evaluation of Bile Acid Analogues Inhibitory to Clostridium difficile Spore Germination” (J Med Chem, 2017).
pIC50, pKi: −log10 of the molar value. Activity calls are given as the source filed them. No cut-off for these calls is given here.

What was measured:
Clostridioides difficile [1] = assay: Competitive inhibition of taurocholate-induced spore germination in Clostridium difficile UK1 at 0.2 mM by Michaelis-Menten kinetic analysis; assay type: functional
Clostridioides difficile [2] = assay: Inhibition of TCA-induced spore germination in Clostridium difficile NAP1 assessed as spore germination at 10 uM measured after 20 mins under anaerobic condition by phase-contrast microscopic analysis relative to control; assay type: functional; set-up: scale not given: the % may be the effect or the level left
Procedure, shortened: (§1)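 Heat-treated spores exposed to BHIS with 2000 μM taurocholate plus analogue or DMSO control; t0 samples put on ice at once, t20 samples held 20 min at room temperature then iced; phase-bright spores and phase-dark germinated cells counted by hemocytometer under phase-contrast. % germination of total cells; relative value = (t20−t0) test/(t20−t0) control; triplicate, mean ± SD.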

Clostridioides difficile [3] = assay: Antibacterial activity against Clostridium difficile NAP1 assessed as concentration required for complete inhibition of TCA-induced spore germination measured after 20 mins under anaerobic condition; assay type: functional; details: NAP1, 20 min, read-out: MEC
Procedure, shortened: (§2)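 Spores (~0.5 McFarland, heat-treated 65 °C for 30 min) inoculated anaerobically into pre-reduced (2–3 h) BHIS (0.5% yeast extract, 0.1% L-cysteine) containing 2000 μM taurocholate plus analogue at varying concentrations; OD600 read each minute for 20 min, normalized to t0. Complete inhibition = relative OD600 ≥0.95 at 20 min; triplicate wells, solvent (DMSO or DMSO/ethanol) controls.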

Clostridioides difficile [4] = assay: Inhibition of TCA-induced spore germination in Clostridium difficile NAP1 at 0.2 mM using varying levels of TCA measured after 20 mins under anaerobic condition; assay type: functional
Clostridioides difficile [5] = assay: Inhibition of TCA-induced spore germination in Clostridium difficile NAP1 assessed as compound concentration required for complete inhibition by spectrophotometric method; assay type: functional; details: read-out: MEC; procedure, shortened: as §2
Clostridioides difficile [6] = assay: Induction of spore germination in Clostridium difficile NAP1 at 1500 to 2000 uM measured after 20 mins under anaerobic condition
[7] = human, caco-2, 10 µM
[8] = human, caco-2, 10 µM; remark: listed apart in the source
Clostridioides difficile [9] = assay: Inhibition of TCA-induced spore germination in Clostridium difficile NAP1 at 50 uM measured after 20 mins under anaerobic condition by phase-contrast microscopic analysis; assay type: functional; procedure, shortened: as §1
Clostridioides difficile [10] = assay: Inhibition of taurocholate/glycine-induced spore germination in Clostridium difficile 630 preincubated for 15 mins followed by taurocholate/glycine addition measured every minute for 90 mins; assay type: functional
in vitro [11] = details: human, Caco-2
in vitro [12] = details: human, Caco-2; remark: listed apart in the source

Row | SMILES | minimal effective concentration (Clostridioides difficile [3]) [µM] | further results
1 | COC(=O)CC[C@@H](C)[C@H]1CC[C@H]2[C@@H]3[C@H](O)C[C@@H]4C[C@H](O)CC[C@]4(C)[C@H]3CC[C@]12C | 500 | pKi (Clostridioides difficile [1]): 4.36; Activity (Clostridioides difficile [2]): 73%; pKi (Clostridioides difficile [4]): 3.93
2 | COC(=O)CC[C@@H](C)[C@H]1CC[C@H]2[C@@H]3[C@H](OC)C[C@@H]4C[C@H](O)CC[C@]4(C)[C@H]3CC[C@]12C | 500 | 
3 | CO[C@@H]1CC[C@@]2(C)[C@@H](C1)C[C@@H](OC)[C@@H]1[C@@H]2CC[C@]2(C)[C@@H]([C@H](C)CCC(=O)N3CCCC3)CC[C@@H]12 | 500 | 
4 | C[C@H](CCC(=O)O)[C@H]1CC[C@H]2[C@@H]3[C@@H](OS(=O)(=O)O)C[C@@H]4C[C@H](O)CC[C@]4(C)[C@H]3CC[C@]12C | 3000 | 
5 | C[C@H](CCC(=O)O)[C@H]1CC[C@H]2[C@@H]3[C@@H](O)C[C@@H]4C[C@H](O)CC[C@]4(C)[C@H]3CC[C@]12C [URSODIOL] |  | minimal effective concentration (Clostridioides difficile [5]): 500 µM
6 | C[C@H](CCC(=O)N1CCCC1)[C@H]1CC[C@H]2[C@@H]3[C@@H](O)C[C@@H]4C[C@H](O)CC[C@]4(C)[C@H]3CC[C@]12C | 100 | 
7 | C[C@H](CCC(C)(C)O)[C@H]1CC[C@H]2[C@H]3[C@H](CC[C@]12C)[C@@]1(C)CC[C@@H](O)C[C@H]1C[C@@]3(C)O | > 1000 | 
8 | CC(=O)O[C@@H]1CC[C@@]2(C)[C@@H](C1)C[C@H](OC(C)=O)[C@@H]1[C@@H]2CC[C@]2(C)[C@@H]([C@H](C)CCC(N)=O)CC[C@@H]12 | 50 | Activity (Clostridioides difficile [6]): Toxic
9 | COC(=O)CC[C@@H](C)[C@H]1CC[C@H]2[C@@H]3[C@@H](O)C[C@@H]4C[C@H](O)CC[C@]4(C)[C@H]3CC[C@]12C | 50 | 
10 | COC(=O)CC[C@@H](C)[C@H]1CC[C@H]2[C@@H]3[C@@H](OC)C[C@@H]4C[C@H](OC)CC[C@]4(C)[C@H]3CC[C@]12C | 500 | 
11 | CCCCNC(=O)CC[C@@H](C)[C@H]1CC[C@H]2[C@@H]3[C@@H](O)C[C@@H]4C[C@H](O)CC[C@]4(C)[C@H]3CC[C@]12C | 500 | 
12 | CO[C@@H]1CC[C@@]2(C)[C@@H](C1)C[C@H](OS(=O)(=O)[O-])[C@@H]1[C@@H]2CC[C@]2(C)[C@@H]([C@H](C)CCC(=O)N3CCCC3)CC[C@@H]12.[Na+] | 50 | Activity (Clostridioides difficile [2]): 9%; Papp [7]: 0.1 ×10⁻⁶ cm/s; Papp [8]: 2.1 ×10⁻⁶ cm/s; pKi (Clostridioides difficile [4]): 4.70; inhibition (Clostridioides difficile [9]): Active
13 | CO[C@@H]1CC[C@@]2(C)[C@@H](C1)C[C@H](OC)[C@@H]1[C@@H]2CC[C@]2(C)[C@@H]([C@H](C)CCC(=O)N3CCCC3)CC[C@@H]12 | 1000 | 
14 | CO[C@H]1C[C@@H]2C[C@H](O)CC[C@]2(C)[C@H]2CC[C@]3(C)[C@@H]([C@H](C)CCC(=O)O)CC[C@H]3[C@H]12 | > 500 | Activity (Clostridioides difficile [6]): Toxic
15 | C[C@H](CCC(=O)Nc1cccc(S(=O)(=O)O)c1)[C@H]1CC[C@H]2[C@@H]3[C@H](O)C[C@@H]4C[C@H](O)CC[C@]4(C)[C@H]3C[C@H](O)[C@]12C | > 1000 | Activity (Clostridioides difficile [2]): 78%; pIC50 (Clostridioides difficile [10]): 4.24
16 | CO[C@@H]1CC[C@@]2(C)[C@@H](C1)C[C@H](OC)[C@@H]1[C@@H]2CC[C@]2(C)[C@@H]([C@H](C)CCC(=O)O)CC[C@@H]12 | > 1000 | Activity (Clostridioides difficile [2]): 75%

Row | SMILES | minimal effective concentration (Clostridioides difficile [3]) [µM] | further results
17 | COC(=O)CC[C@@H](C)[C@H]1CC[C@H]2[C@@H]3[C@@H](OC)C[C@@H]4C[C@H](O)CC[C@]4(C)[C@H]3CC[C@]12C | 500 | 
18 | CO[C@@H]1CC[C@@]2(C)[C@@H](C1)C[C@@H](O)[C@@H]1[C@@H]2CC[C@]2(C)[C@@H]([C@H](C)CCC(=O)O)CC[C@@H]12 | > 100 | Activity (Clostridioides difficile [6]): Toxic
19 | CO[C@@H]1CC[C@@]2(C)[C@@H](C1)C[C@H](O)[C@@H]1[C@@H]2CC[C@]2(C)[C@@H]([C@H](C)CCC(=O)O)CC[C@@H]12 | > 500 | Activity (Clostridioides difficile [6]): Toxic
20 | C[C@H](CCC(=O)O)[C@H]1CC[C@H]2[C@@H]3[C@H](O)C[C@@H]4C[C@H](O)CC[C@]4(C)[C@H]3CC[C@]12C [CHENODIOL] | 500 | 
21 | COC(=O)CC[C@@H](C)[C@H]1CC[C@H]2[C@@H]3[C@H](O)C[C@@H]4C[C@H](OC)CC[C@]4(C)[C@H]3CC[C@]12C | 500 | 
22 | COC(=O)CC[C@@H](C)[C@H]1CC[C@H]2[C@H]3[C@H](CC[C@]12C)[C@@]1(C)CC[C@@H](O)C[C@H]1C[C@@]3(C)O | 50 | 
23 | C[C@H](CCC(=O)N1CCCC1)[C@H]1CC[C@H]2[C@@H]3[C@H](O)C[C@@H]4C[C@H](O)CC[C@]4(C)[C@H]3CC[C@]12C | 50 | 
24 | C[C@H](CCC(=O)O)[C@H]1CC[C@H]2[C@@H]3C[C@H](O)[C@@H]4C[C@H](O)CC[C@]4(C)[C@H]3CC[C@]12C [HYODEOXYCHOLIC_ACID] | 500 | Activity (Clostridioides difficile [6]): Toxic
25 | CC(=O)O[C@@H]1CC[C@@]2(C)[C@@H](C1)C[C@@H](OC(C)=O)[C@@H]1[C@@H]2CC[C@]2(C)[C@@H]([C@H](C)CCC(N)=O)CC[C@@H]12 | 50 | 
26 | COC(=O)CC[C@@H](C)[C@H]1CC[C@H]2[C@@H]3[C@@H](O)C[C@@H]4C[C@H](OC)CC[C@]4(C)[C@H]3CC[C@]12C | 500 | 
27 | CO[C@@H]1CC[C@@]2(C)[C@@H](C1)C[C@@H](OS(=O)(=O)[O-])[C@@H]1[C@@H]2CC[C@]2(C)[C@@H]([C@H](C)CCC(=O)c3nnn[n-]3)CC[C@@H]12.[Na+].[Na+] | 25 | Papp B→A at 10 µM (in vitro [11]): 0.4 ×10⁻⁶ cm/s; Activity (Clostridioides difficile [2]): 51%; Papp A→B at 10 µM (in vitro [12]): 0.4 ×10⁻⁶ cm/s
28 | CCCCNC(=O)CC[C@@H](C)[C@H]1CC[C@H]2[C@@H]3[C@H](O)C[C@@H]4C[C@H](O)CC[C@]4(C)[C@H]3CC[C@]12C | 500 | 
29 | COC(=O)CC[C@@H](C)[C@H]1CC[C@H]2[C@@H]3[C@H](OC)C[C@@H]4C[C@H](OC)CC[C@]4(C)[C@H]3CC[C@]12C | 500 | 
30 | COC(=O)CC[C@@H](C)[C@H]1CC[C@H]2[C@@H]3C[C@H](O)[C@@H]4C[C@H](O)CC[C@]4(C)[C@H]3CC[C@]12C | 500 | 
31 | C[C@H](CCC(=O)NC(C)(C)CO)[C@H]1CC[C@H]2[C@@H]3[C@H](O)C[C@@H]4C[C@H](O)CC[C@]4(C)[C@H]3CC[C@]12C | 500 | 
